{
  "source": "ChEMBL document CHEMBL4689842",
  "about": "“EUbOPEN Chemogenomics Library wave 1” (2021)",
  "system": "HEK-293T",
  "experiment": "Multiplex assay against HEK293T;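 as to Population Tubulin-Different-Phenotype (%): share of the cells with healthy nuclei that show this phenotype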",
  "assay_type": "toxicity, cell-based",
  "settings": "human",
  "outline": "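Four dyes were applied at seeding to live cells: Hoechst33342, BioTracker Green Microtubule Cytoskeleton Dye, MitoTracker Red and Annexin V Alexa Fluor 680. Imaging after compound addition used a CQ1 microscope at 37°C and 5% CO2. CellPathfinder machine-learning gating then sorted cells into Hoechst high-intensity objects or normal cells, normal cells into healthy, pyknosed or fragmented nuclei, and pyknosed cells into mitotic or apoptotic, with tubulin, mitochondrial-mass and membrane-permeability phenotypes given as per cents of healthy-nucleus cells.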",
  "key": {"[1]": {"settings": "12 h, 1 µM, compound concentration 1 uM, replicate 1"}, "[2]": {"settings": "12 h, 1 µM, compound concentration 1 uM, replicate 2"}, "[3]": {"settings": "12 h, 10 µM, compound concentration 10 uM, replicate 1"}, "[4]": {"settings": "12 h, 10 µM, compound concentration 10 uM, replicate 2"}, "[5]": {"settings": "24 h, 1 µM, compound concentration 1 uM, replicate 1"}, "[6]": {"settings": "24 h, 1 µM, compound concentration 1 uM, replicate 2"}, "[7]": {"settings": "24 h, 10 µM, compound concentration 10 uM, replicate 1"}, "[8]": {"settings": "24 h, 10 µM, compound concentration 10 uM, replicate 2"}, "[9]": {"settings": "48 h, 10 µM, compound concentration 10 uM, replicate 1"}, "[10]": {"settings": "48 h, 10 µM, compound concentration 10 uM, replicate 2"}},
  "note": "Where “and” joins values, the source holds several entries; their conditions need not be identical. Equal entries are not always repeated.",
  "data": [
    {"compound": "Cl.O=C(c1ccc(Nc2nccc(-c3cc4ccccc4s3)n2)cc1)N1CCC(N2CCCC2)CC1", "values": [
      {"measurement": "Population Apoptotic (%)", "setting": "[1]", "result": 28, "unit": "%"},
      {"measurement": "Population Fragmented Nuclei (%)", "setting": "[1]", "result": 10, "unit": "%"},
      {"measurement": "Population Healthy Nuclei (%)", "setting": "[1]", "result": 59, "unit": "%"},
      {"measurement": "Population Hoechst High Intensity Objects (%)", "setting": "[1]", "result": 8, "unit": "%"},
      {"measurement": "Population Membrane Permeable-Phenotype (%)", "setting": "[1]", "result": 17, "unit": "%"},
      {"measurement": "Population Mitochondria Different-Phenotype (%)", "setting": "[1]", "result": 14, "unit": "%"},
      {"measurement": "Population Mitotic Cells (%)", "setting": "[1]", "result": 71, "unit": "%"},
      {"measurement": "Population Normal (%)", "setting": "[1]", "result": 91, "unit": "%"},
      {"measurement": "Population Pyknosed Nuclei (%)", "setting": "[1]", "result": 29, "unit": "%"},
      {"measurement": "Population Tubulin-Different-Phenotype (%)", "setting": "[1]", "result": 73, "unit": "%"},
      {"measurement": "Total Cell Count", "setting": "[1]", "result": 657},
      {"measurement": "Population Apoptotic (%)", "setting": "[2]", "result": 12, "unit": "%"},
      {"measurement": "Population Fragmented Nuclei (%)", "setting": "[2]", "result": 4, "unit": "%"},
      {"measurement": "Population Healthy Nuclei (%)", "setting": "[2]", "result": 89, "unit": "%"},
      {"measurement": "Population Hoechst High Intensity Objects (%)", "setting": "[2]", "result": 3, "unit": "%"},
      {"measurement": "Population Membrane Permeable-Phenotype (%)", "setting": "[2]", "result": 11, "unit": "%"},
      {"measurement": "Population Mitochondria Different-Phenotype (%)", "setting": "[2]", "result": 20, "unit": "%"},
      {"measurement": "Population Mitotic Cells (%)", "setting": "[2]", "result": 87, "unit": "%"},
      {"measurement": "Population Normal (%)", "setting": "[2]", "result": 96, "unit": "%"},
      {"measurement": "Population Pyknosed Nuclei (%)", "setting": "[2]", "result": 6, "unit": "%"},
      {"measurement": "Population Tubulin-Different-Phenotype (%)", "setting": "[2]", "result": 67, "unit": "%"},
      {"measurement": "Total Cell Count", "setting": "[2]", "result": 1518},
      {"measurement": "Population Apoptotic (%)", "setting": "[3]", "result": "32% and 71%"},
      {"measurement": "Population Fragmented Nuclei (%)", "setting": "[3]", "result": "13% and 26%"},
      {"measurement": "Population Healthy Nuclei (%)", "setting": "[3]", "result": "21% and 0%"},
      {"measurement": "Population Hoechst High Intensity Objects (%)", "setting": "[3]", "result": "17% and 23%"},
      {"measurement": "Population Membrane Permeable-Phenotype (%)", "setting": "[3]", "result": "4% and 0%"},
      {"measurement": "Population Mitochondria Different-Phenotype (%)", "setting": "[3]", "result": "66% and 100%"},
      {"measurement": "Population Mitotic Cells (%)", "setting": "[3]", "result": "67% and 28%"},
      {"measurement": "Population Normal (%)", "setting": "[3]", "result": "82% and 76%"},
      {"measurement": "Population Pyknosed Nuclei (%)", "setting": "[3]", "result": "65% and 72%"},
      {"measurement": "Population Tubulin-Different-Phenotype (%)", "setting": "[3]", "result": "75% and 100%"},
      {"measurement": "Population Fragmented Nuclei (%)", "setting": "[4]", "result": "3% and 9%"},
      {"measurement": "Population Hoechst High Intensity Objects (%)", "setting": "[4]", "result": "9% and 10%"},
      {"measurement": "Population Membrane Permeable-Phenotype (%)", "setting": "[4]", "result": 6, "unit": "%"},
      {"measurement": "Population Mitochondria Different-Phenotype (%)", "setting": "[4]", "result": "68% and 75%"},
      {"measurement": "Population Normal (%)", "setting": "[4]", "result": "90% and 89%"},
      {"measurement": "Population Pyknosed Nuclei (%)", "setting": "[4]", "result": "58% and 87%"},
      {"measurement": "Population Tubulin-Different-Phenotype (%)", "setting": "[4]", "result": 97, "unit": "%"},
      {"measurement": "Population Apoptotic (%)", "setting": "[5]", "result": 17, "unit": "%"},
      {"measurement": "Population Fragmented Nuclei (%)", "setting": "[5]", "result": 8, "unit": "%"},
      {"measurement": "Population Healthy Nuclei (%)", "setting": "[5]", "result": 79, "unit": "%"},
      {"measurement": "Population Hoechst High Intensity Objects (%)", "setting": "[5]", "result": 7, "unit": "%"},
      {"measurement": "Population Membrane Permeable-Phenotype (%)", "setting": "[5]", "result": 24, "unit": "%"},
      {"measurement": "Population Mitochondria Different-Phenotype (%)", "setting": "[5]", "result": 9, "unit": "%"},
      {"measurement": "Population Mitotic Cells (%)", "setting": "[5]", "result": 82, "unit": "%"},
      {"measurement": "Population Normal (%)", "setting": "[5]", "result": 92, "unit": "%"},
      {"measurement": "Population Pyknosed Nuclei (%)", "setting": "[5]", "result": 11, "unit": "%"},
      {"measurement": "Population Tubulin-Different-Phenotype (%)", "setting": "[5]", "result": 64, "unit": "%"},
      {"measurement": "Total Cell Count", "setting": "[5]", "result": 845},
      {"measurement": "Population Apoptotic (%)", "setting": "[6]", "result": 3, "unit": "%"},
      {"measurement": "Population Fragmented Nuclei (%)", "setting": "[6]", "result": 14, "unit": "%"},
      {"measurement": "Population Healthy Nuclei (%)", "setting": "[6]", "result": 82, "unit": "%"},
      {"measurement": "Population Hoechst High Intensity Objects (%)", "setting": "[6]", "result": 3, "unit": "%"},
      {"measurement": "Population Membrane Permeable-Phenotype (%)", "setting": "[6]", "result": 14, "unit": "%"},
      {"measurement": "Population Mitochondria Different-Phenotype (%)", "setting": "[6]", "result": 4, "unit": "%"},
      {"measurement": "Population Mitotic Cells (%)", "setting": "[6]", "result": 96, "unit": "%"},
      {"measurement": "Population Normal (%)", "setting": "[6]", "result": 96, "unit": "%"},
      {"measurement": "Population Pyknosed Nuclei (%)", "setting": "[6]", "result": 2, "unit": "%"},
      {"measurement": "Population Tubulin-Different-Phenotype (%)", "setting": "[6]", "result": 42, "unit": "%"},
      {"measurement": "Total Cell Count", "setting": "[6]", "result": 2625},
      {"measurement": "Population Apoptotic (%)", "setting": "[7]", "result": "80% and 55%"},
      {"measurement": "Population Fragmented Nuclei (%)", "setting": "[7]", "result": "24% and 18%"},
      {"measurement": "Population Healthy Nuclei (%)", "setting": "[7]", "result": "0% and 14%"},
      {"measurement": "Population Hoechst High Intensity Objects (%)", "setting": "[7]", "result": "28% and 19%"},
      {"measurement": "Population Membrane Permeable-Phenotype (%)", "setting": "[7]", "result": "0% and 8%"},
      {"measurement": "Population Mitotic Cells (%)", "setting": "[7]", "result": "19% and 44%"},
      {"measurement": "Population Normal (%)", "setting": "[7]", "result": "71% and 80%"},
      {"measurement": "Population Pyknosed Nuclei (%)", "setting": "[7]", "result": "75% and 67%"},
      {"measurement": "Population Apoptotic (%)", "setting": "[8]", "result": "58% and 99%"},
      {"measurement": "Population Fragmented Nuclei (%)", "setting": "[8]", "result": "7% and 14%"},
      {"measurement": "Population Hoechst High Intensity Objects (%)", "setting": "[8]", "result": "17% and 16%"},
      {"measurement": "Population Membrane Permeable-Phenotype (%)", "setting": "[8]", "result": 9, "unit": "%"},
      {"measurement": "Population Mitochondria Different-Phenotype (%)", "setting": "[8]", "result": "84% and 66%"},
      {"measurement": "Population Normal (%)", "setting": "[8]", "result": "82% and 83%"},
      {"measurement": "Population Pyknosed Nuclei (%)", "setting": "[8]", "result": "79% and 81%"},
      {"measurement": "Population Tubulin-Different-Phenotype (%)", "setting": "[8]", "result": "64% and 66%"},
      {"measurement": "Population Apoptotic (%)", "setting": "[9]", "result": 82, "unit": "%"},
      {"measurement": "Population Fragmented Nuclei (%)", "setting": "[9]", "result": 35, "unit": "%"},
      {"measurement": "Population Healthy Nuclei (%)", "setting": "[9]", "result": 0, "unit": "%"},
      {"measurement": "Population Hoechst High Intensity Objects (%)", "setting": "[9]", "result": 30, "unit": "%"},
      {"measurement": "Population Membrane Permeable-Phenotype (%)", "setting": "[9]", "result": 0, "unit": "%"},
      {"measurement": "Population Mitochondria Different-Phenotype (%)", "setting": "[9]", "result": 100, "unit": "%"},
      {"measurement": "Population Mitotic Cells (%)", "setting": "[9]", "result": 17, "unit": "%"},
      {"measurement": "Population Normal (%)", "setting": "[9]", "result": 69, "unit": "%"},
      {"measurement": "Population Pyknosed Nuclei (%)", "setting": "[9]", "result": 63, "unit": "%"},
      {"measurement": "Population Tubulin-Different-Phenotype (%)", "setting": "[9]", "result": 100, "unit": "%"},
      {"measurement": "Total Cell Count", "setting": "[9]", "result": 159},
      {"measurement": "Population Apoptotic (%)", "setting": "[10]", "result": 100, "unit": "%"},
      {"measurement": "Population Fragmented Nuclei (%)", "setting": "[10]", "result": 19, "unit": "%"},
      {"measurement": "Population Healthy Nuclei (%)", "setting": "[10]", "result": 4, "unit": "%"},
      {"measurement": "Population Hoechst High Intensity Objects (%)", "setting": "[10]", "result": 17, "unit": "%"},
      {"measurement": "Population Membrane Permeable-Phenotype (%)", "setting": "[10]", "result": 16, "unit": "%"},
      {"measurement": "Population Mitochondria Different-Phenotype (%)", "setting": "[10]", "result": 83, "unit": "%"},
      {"measurement": "Population Mitotic Cells (%)", "setting": "[10]", "result": 0, "unit": "%"},
      {"measurement": "Population Normal (%)", "setting": "[10]", "result": 82, "unit": "%"},
      {"measurement": "Population Pyknosed Nuclei (%)", "setting": "[10]", "result": 75, "unit": "%"},
      {"measurement": "Population Tubulin-Different-Phenotype (%)", "setting": "[10]", "result": 66, "unit": "%"},
      {"measurement": "Total Cell Count", "setting": "[10]", "result": 146}
    ]}
  ]
}
